Data reported in ChEMBL document CHEMBL5712918, “Targeting methyltransferase PRMT5 retards the carcinogenesis and metastasis of HNSCC via epigenetically inhibiting Twist1 transcription” (Neoplasia, 2020).
Active and inactive are the calls of the source. The rule behind the calls is not given here.

Assays:
[1] = biological target: Protein arginine N-methyltransferase 5 (Homo sapiens) (UniProt O14744); assay: Inhibition of PRMT5 in human HSC-6 cells assessed as reduction in Twist1 mRNA expression at 10 uM incubated for 4 days by RT-qPCR analysis; type: cell-based; details: time 4.0 day
Sequence of Protein arginine N-methyltransferase 5 (Homo sapiens) (O14744 whole entry): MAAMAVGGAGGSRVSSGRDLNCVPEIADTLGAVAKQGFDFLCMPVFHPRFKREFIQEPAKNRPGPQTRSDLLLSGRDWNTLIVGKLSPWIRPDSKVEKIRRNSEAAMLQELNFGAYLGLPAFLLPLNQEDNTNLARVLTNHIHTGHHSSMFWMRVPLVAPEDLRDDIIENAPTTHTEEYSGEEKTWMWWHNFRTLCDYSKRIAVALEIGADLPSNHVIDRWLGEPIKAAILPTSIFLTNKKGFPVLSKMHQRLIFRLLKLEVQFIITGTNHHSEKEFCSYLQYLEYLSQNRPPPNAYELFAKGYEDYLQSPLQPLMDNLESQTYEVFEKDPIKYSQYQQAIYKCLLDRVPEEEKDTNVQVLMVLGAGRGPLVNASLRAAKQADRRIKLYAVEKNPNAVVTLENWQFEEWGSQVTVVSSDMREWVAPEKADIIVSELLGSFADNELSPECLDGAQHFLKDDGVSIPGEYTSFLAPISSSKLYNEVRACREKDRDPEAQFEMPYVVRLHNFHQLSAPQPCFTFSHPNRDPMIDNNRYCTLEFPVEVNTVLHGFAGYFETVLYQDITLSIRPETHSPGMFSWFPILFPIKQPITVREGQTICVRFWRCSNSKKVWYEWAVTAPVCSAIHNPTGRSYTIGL
Summary of the method: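 HSC6 or SCC25 cells exposed to 10 μM for 4 days. Twist1 mRNA measured by quantitative RT-PCR. Mean ± SD of three independent experiments, Student's t test.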

[2] = tested on: Squamous carcinoma cell line; assay: Antitumor activity against human squamous carcinoma cells in BALB/c nude PDX xenograft mouse assessed as tumor volume at 30 mg/kg; type: functional, organism-based
Summary of the method: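 PDX: tongue squamous carcinoma tissue minced into 1∼2 mm3 pieces and passaged in BALB/c nude mice. P2 tissue implanted subcutaneously into 4-week-old mice, randomised at 50 mm3 tumour size to control or 30 mg/kg (n = 6 each). Volume change followed, and Ki-67 IHC quantified. Mean ± SD, Student's t test.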

[3] = biological target: Protein arginine N-methyltransferase 5 (Homo sapiens) (UniProt O14744); assay: Inhibition of PRMT5 in human HSC-6 cells assessed as reduction in H3R8me2 protein expression at 10 uM incubated for 4 days by western blot analysis; type: cell-based; details: time 4.0 day
HSC-6 [4] = assay: Antimigratory activity against human HSC-6 cells assessed as reduction in cell migration after 48 hrs incubated for 48 hrs by transwell assay; type: functional, cell-based
HSC-6 [5] = assay: Antitumor activity against human HSC-6 cells xenografted in BALB/c nude mouse assessed as reduction in tumor volume at 15 to 30 mg/kg; details: dose 15-30 mg/kg
[6] = biological target: Protein arginine N-methyltransferase 5 (Homo sapiens) (UniProt O14744); assay: Inhibition of PRMT5 in human SCC-25 cells assessed as reduction in H4R3me2 protein expression at 10 uM incubated for 4 days by western blot analysis; type: cell-based; details: time 4.0 day
SCC-25 = assay: Antiproliferative activity against human SCC-25 cells assessed as reduction in colony formation at 0.5 to 5 uM after 10 to 14 days […]; type: functional, cell-based; details: dose 0.5-5 µM, time 10-14 day
Summary of the method: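 Colony formation: cells dispersed to single cells and seeded at 500 cells/well in 6-well plates. Grown 10–14 days until macroscopic clones appeared, then formaldehyde-fixed and crystal violet-stained. Clone formation rate from clones counted by eye.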

[7] = biological target: Protein arginine N-methyltransferase 5 (Homo sapiens) (UniProt O14744); assay: Inhibition of PRMT5 in human HSC-6 cells assessed as reduction in H4R3me2 protein expression at 10 uM incubated for 4 days by western blot analysis; type: cell-based; details: time 4.0 day
HSC-6 [8] = assay: Antitumor activity against human HSC-6 cells xenografted in BALB/c nude mouse assessed as reduction in number of Twist1 positive cells at 30 mg/kg by IHC staining; type: functional, organism-based
Summary of the method: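 HSC6 subcutaneous xenograft: 6 × 10^7 cells into the back of 4-week-old BALB/c nude mice, dosed at 15 or 30 mg/kg. IHC with Ki67 1:400 or Twist1 1:250. Percent positive cells from 5 random fields per sample. Student's t test; Twist1 groups n = 6/6.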

[9] = Toxicity in BALB/c nude mouse xenografted with human HSC6 cells of orthotopic tumor assessed as effect on body weight at 30 mg/kg; type: organism-based; details: in vivo
Summary of the method: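 Orthotopic model: 5 × 10^5 HSC6 cells injected submucosally into the tongue of 4-week-old BALB/c nude mice. Control vs 30 mg/kg (n = 12 each). Body weight was followed, and cervical lymph nodes were stained with pan-cytokeratin.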

[10] = biological target: Protein arginine N-methyltransferase 5 (Homo sapiens) (UniProt O14744); assay: Inhibition of PRMT5 in human HSC-6 cells assessed as reduction in WDR5 occupancy in Twist1 promoter region at 10 uM incubated for 4 days by Chip-qPCR analysis; type: cell-based; details: time 4.0 day
Summary of the method: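 ChIP-qPCR at the Twist1 promoter after 4 days at 10 μM in HSC6 or SCC25 cells. Antibody ratios: H3R2me2s 1:100, H4R3me2s 1:100, WDR5 1:50, Set1 1:50; ChIP assay kit protocol. Mean ± SD of three independent experiments, Student's t test.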

[11] = biological target: Protein arginine N-methyltransferase 5 (Homo sapiens) (UniProt O14744); assay: Inhibition of PRMT5 in human HSC-6 cells over expressing Twist1 assessed as increase in N-cadherin protein level at 10 uM incubated for 4 days by immunoblot analysis; type: cell-based; details: time 4.0 day
Summary of the method: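 HSC6 cells stably overexpressing Flag-Twist1, with or without 10 μM for 4 days. Twist1, N-cadherin and E-cadherin proteins detected by immunoblot.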

inhibition [1]: Active | inhibition [3]: Active | inhibition [6]: Active | inhibition [7]: Active | inhibition [10]: Active | inhibition [11]: inactive
Compound: O=C(NC[C@H](O)CN1CCc2ccccc2C1)c1cc(NC2COC2)ncn1
Activity [2]: Active | Activity (HSC-6 [4]): Active | Activity (HSC-6 [5]): Active | Activity (SCC-25): Active | Activity (HSC-6 [8]): Active | Activity [9]: Non-Toxic
